Laboratory results published in the EternaBench riboswitch data.

System: MS2 coat protein
Assay: apparent Kd, MS2 coat protein; higher = weaker binding; RNA-MaP array; FMN 200 µM where present
Outline: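 The apparent Kd is reported as the median of filtered per-cluster binding-curve fits. To get these curves, designs transcribed by stalled E. coli RNA polymerase on Illumina sequencing-chip clusters were titrated with SNAP-549-labelled MS2 coat protein from 0.7 or 1.5 nM, doubling to 3 µM. Titrations were run without and then with constant ligand in 100 mM Tris-HCl pH 7.5, 80 mM KCl, 4 mM MgCl2, BSA, DTT, yeast tRNA and Tween-20, and green signal was normalised to red-channel RNA signal and control-cluster median Fmax.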

[1] = designed as: OFF switch for flavin mononucleotide, no ligand
[2] = ligand present: flavin mononucleotide, designed as: OFF switch for flavin mononucleotide
[3] = designed as: ON switch for flavin mononucleotide, no ligand
[4] = ligand present: flavin mononucleotide, designed as: ON switch for flavin mononucleotide

Sequence	apparent Kd [1] [nM]	apparent Kd [2] [nM]	apparent Kd [3] [nM]	apparent Kd [4] [nM]
AUGAGUAAAGCAGGAUAUCUAUUGUCUCUGUAACAUGAGGAUCACCCAUGUAGAGAAGGGCUAAUUCUUACUCUUCGGAGUUGA	10.5	10.1		
AGUUAAUAUCGAGGAUAUCUCAUGAAUACAUGAGGAUCACCCAUGUGAAUGGGAGAAGGCGAUAUUAACAGCAUGUUACAUGCA			12.6	6.52
AUCACCUCGUCAGGAUAUACGUCACUGCGUCAGCAGUGUGGUAAGAUCACAUGAGGAUCACCCAUGUAGAAGGGACGAGCUGAU	14.7	268		
GCUAAUUAGUGAGGAUAUACAUAAUUUAUUACUGUAGAAGGCACAAACCUCAAGACAUGAGGAUCACCCAUGUGGUAUUUAAGC	151	394		
AACCGACAUGAGGAUCACCCAUGUCAGGAUAUGGACUGACACCGAAAGGGUGGCGGAACCAGAAGGGACUGGGC	36.3	96.5		
AAUAACAGAGGAUAUGCAAAAAUAAGCGGAAACGCAAGAAAACAUGAGGAUCACCCAUGUAGAAGGCUGGAUAA	23.6	17.6		
AAAAUCUAUACAGGAUAUCCAUACGCUGCAUACGGAGAAGGGUAACAAUCAUGAGGACAUGAGGAUCACCCAUGUUGUGACCAU			232	76.1
UGGUACAUCGGAGGAUAUCGUGUGUAAACAUGAGGAUCACCCAUGUCAUACGAGAGUAUGUAGAUCGAGAAGGCCGAUGUACCU			16.7	16.2
GCCAUCGCAUGAGGAUAUGCUCCGGUUUCCGGAGCAGAAGGCGUGUCAUUAGACAUGAGGAUCACCCAUGUAGUUAAGAUGGCA			489	21.3
ACAAAUUAGUGAGGAUAUGCAUAAUUUAUAACUGCAGAAGGCACAAACCUCAAGACAUGAGGAUCACCCAUGUGGAAUAUAGAU	73	182		
UAAUAGUAUGUUAGGAUAUGCUGGUCCUUGGAUCAGCAGAAGGAACAUGAGGAUCACCCAUGUAGACUAUUUUA	15.5	30		
AGCUACGUUUCGUAGCAGUGUCAUCGAGAAGGCUCAUAAACAUGAGGAUCACCCAUGUAUUCAUGGGAGGAUAUCGAUGAUACA			32.2	6.04
ACGGUUGGGACAGGAUAUGUAACCGGGAUUCUAGUUUCGUCCGUGACAUGAGGAUCACCCAUGUUACAGAAGGGUUCUAAAUCG	189	234		
UUAAAUUAGUAGAAGGACGGUGAGUAAGAAGUCGUAGGAUAUACAUAAGACAUGAGGAUCACCCAUGUAAGUUUGUUGGGUAUG	44.1	38.4		
GGAUAGGACAGAGGAUAUACGUGCUAGAGAUACGAGCAAAAUUUCCUCACAUGAGGAUCACCCAUGUAGAAGGCUGUCCUAUCG	32.5	578		
GAACAGGGAGGAUAUACAGAUCCUCGUGCCUGCGGACCAAGACAUGAGGAUCACCCAUGUAGAAGGCCCGAAAA	15.3	10.5		
UGUGCUGAAGGAUAUGCGUAAUCUCGGUGACGAGUAGAUCUACAUGAGGAUCACCCAUGUAGAAGGUCAGUACU	17.8	18.9		
GGUGGACAUGAGGAUCACCCAUGUGAGGAUAUCGGCUAUCUACUCGCUGACGGCUGCUCGAGAAGGCGCAUUGU	62.1	58.8		
GGAUUACAUGAGGAUCACCCAUGUGAGGAUAUCGAUGUCCCUAGGAGCGUGCGGGACUCGAGAAGGCACUUGGA	39.7	234		
UUCAUGUGAGGAUAUAGUACUUCUUCUAUUAUUAUUGAGUACUAGAAGGCACAUGAGGAUCACCCAUGUAGUAC	58	20.9		
UAGCCUGUAGGAGUGGAAGCCGGUAGAAGGCAGCAUUGAUGGACCGACAUGAGGAUCACCCAUGUUGAGGAUAUACCGGGCACU	39.3	247		
GGAUAGGGCAGAGGAUAUACGUGCUAGAGAUACUAGCAAAAUUUCCUCACAUGAGGAUCACCCAUGUAGAAGGCUGUCCUAUCG	14.1	464		
GUAGCAUACCGAGGAUAUUCGUCCGGAUUACGGACAUGAGGAUCACCCAUGUGGCGAAAGCCUUGGGAGAAGGCGGAAUGCUAC			732	247
AAAUUGACGGGACAUGAGGAUCACCCAUGUGCUAGCCGGACCAGAAGGGCAGCCGGCACGUGGUUGCAGGAUAUGGCCGUCGCA			154	151
CCACGUCACAUAUACAUGAGGAUCACCCAUGUCAAAAGACAUGAGGAUAUGGAUCCUAAUUGGAUCCAGAAGGCAUGGACGUGG			757	50.8
AAUGUGUGUCGAGGAUAUAUAACAUGACAACAAACACAUACAUGAGGAUCACCCAUGUCCCAUGUAUAGAAGGCGAUGUGUGUG			219	434
GCUCCCGGUGUCAGGAUAUAGAGUUGGAAACGCCACUAGAAGGGACAUGAGGAUCACCCAUGUCAAGUUCGCUC	14.8	14.9		
UUGGACGUCGUAGGAUGUGUAGGAUAUUCCUACAUGAGGAUCACCCAUGUUGACAUGGAAGAAGGACAGAAGGACGAUGUCCAU			386	12.9

Sequence	apparent Kd [1] [nM]	apparent Kd [2] [nM]	apparent Kd [3] [nM]	apparent Kd [4] [nM]
AAGUCGAGCGUGAGGAUAUCGUCCGGACGACCGAACGAGAAGGCACAUGAGGAUCACCCAUGUGAUUCAGCUCA	19	70.5		
AGAUUUGUACAUGAGGAUCACCCAUGUUAAUAGGUGGUUGUCAGAAGGCAUUAAUAGAGAUUUAAUGAGGAUAUGAAUUUACAA			1420	1040
AGGAGUAAAGGGAAUAACAUGAGGAUCACCCAUGUAUGGGAGAGAAGGCAGAUUGGAGGACGAUCUGAGGAUAUUUAAACUCUA			53.5	20.1
UCAUCAGCGGGCGGGUCGGUUGGACAUGAGGAUCACCCAUGUAGAAGGACCGGUGGACUCCGCCGGUAGGAUAUACAUUUGGUG	32.1	18.9		
UGGUACUAGGGAGGAUAUGGGAAGAUACAUGAGGAUCACCCAUGUUUAAGAAUGCCGAGAGGCAACUAGAAGGCCCUAGUACGU			434	19.6
AAACUCAUUGUCAGGAUAUGUAUUGAAGGAAUCGGACAGAAGGGACAUGAGGAUCACCCAUGUUACUAAGACCC	25.9	74.3		
UUGAAAUUGUAAGGAUAUACUCUGUGAUGAAGAGUAGAAGGUACUUACAUGAGGAUCACCCAUGUUUAACGAGAUACUAAUCGU			32	16.6
AGGUAACAUGAGGAUCACCCAUGUACCAAUAAUGCAGGAUAUCGACACGAAAAUACGUGUCGAGAAGGGCAUGAAA			14.1	16.4
GCAUUGAGUGUGAGGAUAUGCUGGUCCUUGGAUCAGCAGAAGGCACAUGAGGAUCACCCAUGUGAAUACAAUGC	20.9	116		
GAUCCUUCUGUUAGGAUAUGCUACGGGCUUCCGCUGCAGAAGGAACAUGAGGAUCACCCAUGUCAAAUAAAAUC	20.1	80.2		
CUGACGGCAGGAUAUACAUGAGGAUCACCCAUGUAAAUUUUUCGUUUACCUUGACCGUGUAGAAGGGCCCAACC	14.8	14.7		
AGCGAACAGGCUAACAUGAGGAUCACCCAUGUGGACUCAUGGUAGGAUAUCGGGAAGGAGGAAACCGAGAAGGGCCGGUGAGCA			69.8	80.9
GAUCCUUCUGUUAGGAUAUGCUUUGGGCUUCCGCAGCAGAAGGAACAUGAGGAUCACCCAUGUCCAAUACCAUC	42.6	41.8		
AUAAUUUUAUUUUUCCCAAGAAUCAGAAGGCAUUACAUGAGGAUCACCCAUGUUUUGGAUAGUAAUGAGGAUAUGAUAUGGUUA	10.2	23.5		
UUGGACGUCGUAGGAUAUGUAGGAUAUUCCUACAUGAGGAUCACCCAUGUUGACAUGGAAGAAGGACAGAAGGACGAUCUCCAU			360	5.49
AUAUGGGCCCAGAAGGUGCCAGCGAGAGCUGCACAUGAGGAUCACCCAUGUUGUCGGUGACGACGCAAGGAUAUGGGCCCAUAU			22.1	6.26
GGAUCGAAUGUGAGGAUAUGCUGGUCCUUGGAUCAGCAGAAGGCACAUGAGGAUCACCCAUGUGUUCCCGGUCC	79.5	716		
UUUAGUUUAGGAUAUGUAGACGUUAACAUGAGGAUCACCCAUGUAGAUCCUGAAUUGGCUACAGAAGGAAGCAUUU	285	531		
AUUAAUAAGUAGAAGGACGGAGAGUAUGAAGUCGUAGGAUAUACAAUAGACAUGAGGAUCACCCAUGUAUGUUGGGUGUGAAUG	376	254		
AAUGGCGUGAUAACGCUAAUUAAAACAUGAGGAUCACCCAUGUAGGAUAUCCUACCGAAAUGGUAGGAGAAGGACAAGCAAUGA	33.4	27.7		
CCACGGUAUGUAGGAUAUGCAUAGCAUUGCUAUGCAGAAGGACAUGAGGAUCACCCAUGUAUGUAUUCCAUACUAAUCCCGUGG	5.5	5.69		
CUGUCGAUAUCAGGAUAUCGAUUAACUACAUGAGGAUCACCCAUGUUGACAUGGAAUAUAACUUGCGAGAAGGGAUAACGAUAG			23.4	13.8
CUUUCUUGCAAGGAUAUGCAAUUUAUUAUUUAUGCAGAAGGUGCUACAUGAGGAUCACCCAUGUUUCUGGGUUU	146	208		
UUUUCUCGUGAGAAGGACAUGAGGAUCACCCAUGUAGGAUAUCGUGGGAGACAGGAAUUGAAUCUUCGGAUUCAAUUCCAGUCU			107	10.1
CCAUUCAGAGGAUAUGCGCAUAGAUAAGACUUUGUUUCUUAACAUGAGGAUCACCCAUGUAGAAGGCUGUACCC	24.1	21		
GAUUAGUGAGGAUAUAUUUACGAUCCUCAGCUUUAUUCAGGACAUGAGGAUCACCCAUGUAGAAGGCGUUAAUC	25.8	34.6		
CAGCAUCAUGUAGGAUAUGCGUGGCGAAGCUAUGCAGAAGGACAUGAGGAUCACCCAUGUCUUAGCUAGCGUACUAGCUUGCUG	7.5	21.4		
